This note sets out measurements from ChEMBL document CHEMBL4393676, “Design, Synthesis, and Preclinical Characterization of Selective Factor D Inhibitors Targeting the Alternative Complement Pathway” (J Med Chem, 2019).

Series [1] concerns Mus musculus. Nature of the series: Suppression of LPS-induced alternative complementation pathway in human FD knock-in C57BL/6 mouse assessed as reduction in plasma Ba level treated via oral gavage […] prior to LPS stimulation and measured up to 24 hrs post-dose. Format: functional, organism-based.
Series [2] in a line: Volume of distribution at steady state in C57BL/6 mouse at 1 mg/kg, iv or 10 mg/kg, po administered via gavage by HPLC-MS/MS analysis. Format: ADME, organism-based. The following applies: in vivo, read-out: Vdss.
Series [3] is described as follows: Clearance in C57BL/6 mouse at 1 mg/kg, iv or 10 mg/kg, po administered via gavage by HPLC-MS/MS analysis. It counts as ADME, organism-based. The following applies: in vivo.
For series [4], the system named is Mus musculus. The series can be described thus: Suppression of intravitreal injection-activated alternative complementation pathway in human FD knock-in C57BL/6 mouse model of local ocular injury assessed as reduction in ocular Ba level treated via oral gavage 2 hrs prior to intravitreal injection and measured after 4 hrs by Western blot analysis. Format: functional, organism-based. A digest of the protocol: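 Human FD knock-in mice dosed by oral gavage (3 or 10 mg/kg) at time 0; 2 h later anesthetized and injected intravitreally with 1 µL sterile PBS. Eyes taken 4 h after injection; lysates analysed for Ba by Western blot, relative to vehicle, mean ± SEM.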
A general note: Immunoblotting shows a protein as a band on a membrane.

Series [5] can be described thus: Volume of distribution at steady state in Beagle dog at 1 mg/kg, iv or 10 mg/kg, po administered via gavage by HPLC-MS/MS analysis. The note with it: in vivo, read-out: Vdss. It counts as ADME, organism-based, Canis lupus familiaris. In a few lines:
(§1)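 Beagle dogs, n=3 per route: IV 1 mg/kg in 2% 1N HCl, 20% PEG 300, 50% of 20% solutol in PBS; PO gavage 10 mg/kg as solution in 20% PEG 300, 10% solutol HS15, 70% citrate buffer pH 3. Blood at 5 min (IV), 15 min, 0.5, 1, 2, 4, 7, 24 h; HPLC-MS/MS (ESI positive); non-compartmental analysis; mean ± SD.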

A short description of series [6]: AUC (0 to 7 hrs) in C57BL/6 mouse at 10 mg/kg, po administered via gavage by HPLC-MS/MS analysis. It counts as ADME, organism-based. The following applies: in vivo; for AUC(0-t) at 7 h: C57BL/6, mouse. Also noted: time < 7 hr, dose 10 mg/kg, route oral.
The nature of series [7]: AUClast in Beagle dog at 10 mg/kg, po administered via gavage by HPLC-MS/MS analysis. Format: ADME, organism-based, Canis lupus familiaris. Details: dose 10 mg/kg, time 0 - last, route oral. The note with it: in vivo. In a few lines: as §1
Series [8] is described as follows: Elimination half life in C57BL/6 mouse at 1 mg/kg, iv by HPLC-MS/MS analysis. It counts as ADME, organism-based. The note with it: in vivo, read-out: beta t1/2 (converted).
The nature of series [9]: Oral bioavailability in C57BL/6 mouse 10 mg/kg by HPLC-MS/MS analysis. The note with it: in vivo; for bioavailability: C57BL/6, mouse. Format: ADME, organism-based.
The nature of series [10]: Time at which posterior eye cup concentration stays above in vitro IC50 for inhibition of FD-mediated alternative complementation pathway in 50% human whole blood in Brown Norway rat at 10 mg/kg, po. It counts as organism-based. The note with it: in vivo. A digest of the protocol:
(§2)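 Three-month-old Brown Norway rats given single 10 mg/kg oral gavage, suspension in 0.5% HPMC/0.1% Tween 80. Plasma and both eyes' retina and posterior eye cup (RPE/choroid plus posterior sclera) taken from 2 rats per time at 0.25, 0.5, 1, 3, 6, 24 h; tissues homogenized in PBS with 10% acetonitrile, supernatants by HPLC-MS/MS. AUC dose normalized.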

Series [11] is described as follows: Cmax in Beagle dog at 10 mg/kg, po administered via gavage by HPLC-MS/MS analysis. It counts as ADME, organism-based, Canis lupus familiaris. Details: dose 10 mg/kg, route oral. The following applies: in vivo. A digest of the protocol: as §1
Series [12] is described as follows: Clearance in Beagle dog at 1 mg/kg, iv or 10 mg/kg, po administered via gavage by HPLC-MS/MS analysis. It counts as ADME, organism-based, Canis lupus familiaris. The following applies: in vivo. In a few lines: as §1
The nature of series [13]: Dose normalized AUC in Brown Norway rat plasma at 10 mg/kg, po administered via gavage by HPLC-MS/MS analysis. It counts as ADME, organism-based. The following applies: in vivo. In a few lines:
as §2

Series [14] can be described thus: Drug level in Brown Norway rat retina at 10 mg/kg, po administered via gavage measured at 24 hrs post dose by HPLC-MS/MS analysis. Format: ADME, organism-based. The following applies: in vivo, BLD = below limit of detection. A digest of the protocol: as §2
A short description of series [15]: AUC (0 to 7 hrs) in C57BL/6 mouse at 1 mg/kg, iv by HPLC-MS/MS analysis. It counts as ADME, organism-based. Also noted: dose 1 mg/kg, time < 7 hr, route intravenous. The note with it: in vivo; for AUC(0-t) at 7 h: C57BL/6, mouse.
The nature of series [16]: Dose normalized AUC in Brown Norway rat retina at 10 mg/kg, po administered via gavage by HPLC-MS/MS analysis. It counts as ADME, organism-based. The following applies: in vivo. In a few lines:
as §2

Series [17] can be described thus: Plasma concentration in Brown Norway rat at 10 mg/kg, po administered via gavage measured at 24 hrs post dose by HPLC-MS/MS analysis. Format: ADME, organism-based. In a few lines: as §2
The nature of series [18]: Cmax in C57BL/6 mouse at 10 mg/kg, po administered via gavage by HPLC-MS/MS analysis. Format: ADME, organism-based. Also noted: dose 10 mg/kg, route oral. The following applies: in vivo.
Series [19] is described as follows: Half life in Beagle dog at 1 mg/kg, iv or 10 mg/kg, po administered via gavage by HPLC-MS/MS analysis. The note with it: in vivo. It counts as ADME, organism-based, Canis lupus familiaris. In a few lines: as §1
A short description of series [20]: Tmax in Beagle dog at 10 mg/kg, po administered via gavage by HPLC-MS/MS analysis. It counts as ADME, organism-based, Canis lupus familiaris. The note with it: in vivo. In a few lines:
as §1

A short description of series [21]: Drug level in Brown Norway rat posterior eye cup at 10 mg/kg, po administered via gavage measured at 24 hrs post dose by HPLC-MS/MS analysis. Format: ADME, organism-based. The note with it: read-out: Drug uptake. A digest of the protocol:
as §2

The nature of series [22]: Oral bioavailability in Beagle dog at 10 mg/kg administered via gavage by HPLC-MS/MS analysis. Format: ADME, organism-based, Canis lupus familiaris. The note with it: in vivo. In a few lines:
as §1

Series [23] in a line: Dose normalized AUC in Brown Norway rat posterior eye cup at 10 mg/kg, po administered via gavage by HPLC-MS/MS analysis. It counts as ADME, organism-based. The note with it: in vivo. In a few lines:
as §2

The next series deals with Tryptase beta-2 (Homo sapiens, UniProt P20231). The series can be described thus: Inhibition of tryptase-beta2 (unknown origin).
A short description of series [24]: Solubility of the compound at pH 6.8. It counts as physicochemical. The note with it: buffer.
The target of another series is Coagulation factor XI (Homo sapiens, UniProt P03951). Nature of the series: Inhibition of F11a (unknown origin).

Molecules are shown by their SMILES. pIC50: −log10 of the molar value. In brackets after ≈: the same amount, converted by molar mass.

Usually AUC(0-t) stands for exposure summed from dosing to a finite time, without extrapolation to infinity. A lower AUC(0-t) goes with low exposure. Broadly, the bioavailability is dose-corrected exposure relative to a reference, in per cent. By Cmax is commonly meant the maximum level reached in the sampled fluid or tissue. What is called Tmax is the time from dosing to the highest level. Regarding `N[C@H](CO)c1cccc(-c2cccc(COc3ccccc3CC(=O)O)c2)c1`, the Activity result with Mus musculus [1] and with Mus musculus [4] was “Dose-dependent effect” each time. Moreover, the Vd in series [2] was found to be 0.3 L/kg; in series [5], 0.8 L/kg. Further, the clearance in series [3] came out at 0.156 L/h/kg; in series [12], 0.228 L/h/kg. In addition, the results for the AUC(0-t) at 7 h in series [6] and in series [15] were 125 µM·h and 16.1 µM·h, respectively. In series [7], the area under the curve AUC(0-t) is 85 µM·h. For the same molecule, the half-life in series [8] was 1.6 h; in series [19], 3.8 h. In addition, the figures for the bioavailability in series [9] and in [22] were 83% and 70%, respectively. In addition, the Time in series [10] was more than 24 h. Further, the Cmax in [11] was 16.5 µM; in [18] it was 31 µM. Besides, the results for the AUC/dose in series [13], in series [16] and in series [23] were 2300 nM·h, 8 nM·h and 1160 nM·h, respectively. The Drug uptake entry in series [14] is recorded as “Bld”. Besides, the figures for the concentration at 24 h in series [17] and in series [21] were 0.034 µM and 0.29 µM, respectively. In series [20], the Tmax stood at 0.8 h.

Take `N[C@H](CCO)c1cccc(-c2cccc(COc3ccccc3CC(=O)O)c2)c1`: the Vd in [2] amounted to 0.3 L/kg. The same molecule yielded a clearance in [3] of 0.522 L/h/kg. Besides, the AUC(0-t) at 7 h in series [6] worked out at 19.5 µM·h; in series [15] it was 4.97 µM·h. Further, the half-life in series [8] was 1.3 h. This molecule showed a bioavailability in series [9] of 39%. In series [18], this molecule gave a Cmax of 10.7 µM.

`NCc1cccc(-c2cccc(COc3ccccc3CC(=O)O)c2)c1` showed a clearance in series [3] of 0.84 L/h/kg. This molecule showed a bioavailability in [9] of 100%.

The term pIC50 denotes the IC50 on a negative log10 scale, so that one unit is a factor of ten. Broadly, the solubility is the concentration that dissolves in the medium under given conditions. As to `NCc1cccc(-c2cccc(C(=O)Nc3ccccc3CC(=O)O)c2)c1`, the pIC50 against Tryptase beta-2 was 5.64; against Coagulation factor XI, 5.55. The molecule further gave a clearance in [3] of 1.32 L/h/kg. This molecule registered a solubility in series [24] of 220 µM (≈ 79.3 µg/mL). The bioavailability in [9] turned out to be 10%.

For orientation: AUC means concentration integrated over time. Higher therefore signals more exposure. Turning to `N[C@H](CO)c1cccc(-c2cc(Br)cc(COc3ccccc3CC(=O)O)c2)c1`, the Vd in series [2] is 0.1 L/kg. Further, the clearance in series [3] was determined as 0.042 L/h/kg. The AUC stood at 11.6 µM·h in series [6] (mouse, 7 h) and 48.7 µM·h in series [15] (mouse, 7 h). Moreover, the half-life in series [8] was 2.5 h. In series [9] (mouse), this molecule gave an F of 25%. In series [18], this molecule displayed a Cmax of 26 µM.
